HER2 expr 66K – inhibitors of human Her2 kinase expression; P04626; SKBR-3 HER2 protein level, AlphaScreen, 18-24 h; stronger effect = lower value; HER2 level % of control, % at 10 µM; actives 0.69% (n = 65,000); AID 645;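 active = HER2 level under 5% of the carrier-only control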;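 also: 100% = DMSO carrier and 0% = 500 nM PU-H71 HSP90 inhibitor; lower value means stronger loss of Her2 protein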
Target sequence (P04626 whole entry, looked up): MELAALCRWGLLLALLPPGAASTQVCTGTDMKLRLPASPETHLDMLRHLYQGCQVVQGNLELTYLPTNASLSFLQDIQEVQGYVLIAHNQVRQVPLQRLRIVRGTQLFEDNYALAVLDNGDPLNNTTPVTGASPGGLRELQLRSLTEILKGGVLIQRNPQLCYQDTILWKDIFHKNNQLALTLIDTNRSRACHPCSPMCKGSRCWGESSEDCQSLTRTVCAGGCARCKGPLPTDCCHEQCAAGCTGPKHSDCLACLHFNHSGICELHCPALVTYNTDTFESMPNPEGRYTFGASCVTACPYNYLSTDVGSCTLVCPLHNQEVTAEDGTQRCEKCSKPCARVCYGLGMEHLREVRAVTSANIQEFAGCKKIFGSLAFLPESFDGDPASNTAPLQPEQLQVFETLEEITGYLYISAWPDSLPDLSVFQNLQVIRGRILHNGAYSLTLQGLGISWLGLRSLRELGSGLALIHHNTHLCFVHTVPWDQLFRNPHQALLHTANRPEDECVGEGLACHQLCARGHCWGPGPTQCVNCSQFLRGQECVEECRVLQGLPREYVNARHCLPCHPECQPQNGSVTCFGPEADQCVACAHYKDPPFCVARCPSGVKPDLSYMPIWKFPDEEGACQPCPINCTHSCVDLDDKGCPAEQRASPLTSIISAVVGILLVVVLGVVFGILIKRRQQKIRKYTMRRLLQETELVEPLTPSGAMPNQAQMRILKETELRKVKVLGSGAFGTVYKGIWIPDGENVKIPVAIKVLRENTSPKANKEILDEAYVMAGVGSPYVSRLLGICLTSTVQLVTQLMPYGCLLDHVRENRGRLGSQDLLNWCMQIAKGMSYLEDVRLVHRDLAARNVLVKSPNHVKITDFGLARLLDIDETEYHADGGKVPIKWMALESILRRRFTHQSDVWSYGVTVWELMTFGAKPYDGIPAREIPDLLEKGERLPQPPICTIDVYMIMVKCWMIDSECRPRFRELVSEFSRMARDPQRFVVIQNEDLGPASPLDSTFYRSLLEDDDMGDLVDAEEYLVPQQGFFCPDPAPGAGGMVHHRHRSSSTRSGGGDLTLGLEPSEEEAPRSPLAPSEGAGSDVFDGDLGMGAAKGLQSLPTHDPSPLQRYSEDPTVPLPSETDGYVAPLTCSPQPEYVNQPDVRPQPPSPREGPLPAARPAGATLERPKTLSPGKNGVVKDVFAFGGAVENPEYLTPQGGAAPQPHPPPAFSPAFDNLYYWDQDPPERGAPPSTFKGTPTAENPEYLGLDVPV
AP ELISA ortho – orthogonal test for alternative complement pathway inhibitors | actives 0.08% (n = 62,000) | Human serum alternative complement pathway, LPS-coated ELISA, C3 deposition; tested in compound mixtures | AID 1235 | inhibition, % at 5 µM;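 active = inhibition above 30% in each of the two pooled mixtures holding the compound, so the lower value exceeds 30%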;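 also: 0% = serum in Mg-EGTA without compound and 100% = EDTA serum blank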
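Test system: human serum complement alternative pathway, C3 deposition onto LPS / Medium: Mg2+-EGTA GVB++ buffer containing human serum at 1:15 dilution / Probe or stimulus: Plate-bound LPS / Times: 1 h at 37 °C / Signal: ELISA with HRP anti-human C3 antibody, TMB substrate, absorbance 450 nm / Measure: percent inhibition / Repeats: two pool placements per compound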
JNK3 blocker – blocks human JNK3 kinase activity | purified JNK3 kinase activity, HTS | inhibition, % at 8 µM | actives 0.61% (n = 60,000); in the data active = inhibition above about 17%;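 also: 0% = DMSO and 100% = reference inhibitor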
HEK293 NFkB inh – inhibitors of the PMA/ionomycin-induced NF-kB reporter in HEK293 cells; HEK-293 NF-kB luciferase reporter, luminescence; inhibition, % at 3 µM; actives 0.21% (n = 62,000); AID 465;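 active = inhibition above the mean of all tested compounds plus 3 SD, cut at about 40% in these data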;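 also: 0% = stimulated DMSO wells and 100% = 10 µM reference inhibitor 5653914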
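Signal: luciferase luminescence; Material: HEK-293 cells with stable firefly luciferase reporter driven by four HIV NF-kB elements; Probe or stimulus: PMA with ionomycin; Replication: tested once; Times: 1 h compound pretreatment, then 16 h stimulation at 37 °C, 5% CO2; Benchmarks: DMSO and 10 µM reference inhibitor; Evaluation: per-plate % inhibition versus controls.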
Jurkat viability – cytotoxicity toward Jurkat cells; Jurkat E6.1 viability, ATP luminescence, 48 h; AID 463; actives 1.2% (n = 56,000); inhibition, % at 4 µM;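 active = inhibition above the mean inhibition of all tested compounds plus 3 SD, cut at about 28% in these data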
Hsp90 inh – displaces geldanamycin probe from tumor Hsp90; NCI-N417 lysate Hsp90, Cy3B-geldanamycin FP displacement; inhibition, % at 30 µM; actives 0.35% (n = 64,000);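 active = inhibition above 50%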;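 also: 0% = tracer plus lysate wells and 100% = tracer alone without lysate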
An asterisk follows results filed as active. Shown are actives, neighbours in structure and some others; about 2.5% of the full set was active somewhere.

Results for Cn1c(NC(=O)c2cccc(Cn3cc(Cl)cn3)c2)nc2ccccc21 ?
HER2 expr 66K: 90.9; AP ELISA ortho: 12.5; JNK3 blocker: 1.9; HEK293 NFkB inh: -19.7; Jurkat viability: 2.0; Hsp90 inh: -0.3

What do the screens show for `COc1cc(C(=O)Nc2cc(C)ccn2)cc(OC)c1OC`?
HER2 expr 66K: 104.0; AP ELISA ortho: 12.0; JNK3 blocker: 4.2; HEK293 NFkB inh: 9.3; Jurkat viability: -5.8; Hsp90 inh: -0.3

What do the screens show for `Cc1nn(C)cc1CNC(=O)c1cnn2c(C(F)F)cc(C3CC3)nc12`?
HER2 expr 66K: 89.4; AP ELISA ortho: 11.9; JNK3 blocker: 33.5*; HEK293 NFkB inh: 14.0; Jurkat viability: 8.2; Hsp90 inh: 0.8

How did COc1cc(NC(=O)c2cc(-c3cccc(O)c3)on2)cc(OC)c1OC do in these assays?
HER2 expr 66K: 94.4; AP ELISA ortho: 14.3; JNK3 blocker: -1.8; HEK293 NFkB inh: 2.0; Jurkat viability: 21.4; Hsp90 inh: -1.7

Results for COc1ccccc1-c1nnc(SCC(=O)NCc2c(C)c(Cl)cc(C(C)C)c2O)o1 ?
HER2 expr 66K: 87.7; AP ELISA ortho: 6.7; JNK3 blocker: -4.3; HEK293 NFkB inh: 19.0; Jurkat viability: -3.9; Hsp90 inh: 0.9

What do the screens show for `CCn1c(SCCC#N)nnc1-c1ccncc1`?
HER2 expr 66K: 113.1; AP ELISA ortho: 2.3; JNK3 blocker: 0.7; HEK293 NFkB inh: 25.8; Jurkat viability: -1.3; Hsp90 inh: -2.4

Results for COc1cc(NC(=O)c2cc(-c3cccs3)on2)cc(OC)c1OC ?
HER2 expr 66K: 79.3; AP ELISA ortho: 0.3; JNK3 blocker: 5.1; HEK293 NFkB inh: -8.4; Jurkat viability: 63.8*; Hsp90 inh: -4.1

Results for NC(N)=NCCSSCCN=C(N)N ?
Hsp90 inh: 0.7

How did Cc1ccc(Oc2ccc(S(=O)(=O)N3CCOCC3)cc2C(N)=O)c(-n2nc3ccccc3n2)c1 do in these assays?
HER2 expr 66K: 81.6; AP ELISA ortho: 24.7; JNK3 blocker: 4.3; HEK293 NFkB inh: 28.3; Jurkat viability: 87.0*; Hsp90 inh: 0.3

Results for CCN(CC)c1ccc(NC(=O)c2cc(OC)cc(OC)c2)c(C)c1 ?
HER2 expr 66K: 77.8; AP ELISA ortho: 1.9; JNK3 blocker: -11.4; HEK293 NFkB inh: 27.0; Jurkat viability: 94.1*; Hsp90 inh: -5.2

Results for CCOC(=O)N1CCN(C(=O)c2ccccc2-c2ccccc2)CC1 ?
HER2 expr 66K: 38.2; AP ELISA ortho: 7.6; JNK3 blocker: 7.5; HEK293 NFkB inh: 31.6; Jurkat viability: 79.0*; Hsp90 inh: -5.5

How did CN(C)CC(=O)N1c2ccccc2CCc2ccc(NC(=O)c3ccc(N)cc3)cc21 do in these assays?
HER2 expr 66K: 98.8; AP ELISA ortho: 2.2; JNK3 blocker: -2.6; HEK293 NFkB inh: 8.1; Jurkat viability: 6.0; Hsp90 inh: -3.0

What do the screens show for `CCOC(=O)c1[nH]c(C)c(C(=O)Nc2ccc(Cl)cc2)c1C`?
HER2 expr 66K: 116.0; AP ELISA ortho: 15.0; JNK3 blocker: 9.4; HEK293 NFkB inh: -4.0; Jurkat viability: 3.8; Hsp90 inh: -4.5

Results for Cn1c(C(=O)N2CCN(Cc3ccc4c(c3)OCO4)CC2)cc2c(=O)n(C)c3ccccc3c21 ?
HER2 expr 66K: 96.6; AP ELISA ortho: -0.9; JNK3 blocker: 23.8*; HEK293 NFkB inh: 16.0; Jurkat viability: 1.4; Hsp90 inh: -4.4

Results for O=c1c2c([nH]c3ccc(Br)cc13)CCCC2 ?
HER2 expr 66K: 91.0; AP ELISA ortho: -3.9; JNK3 blocker: -1.8; HEK293 NFkB inh: 9.5; Jurkat viability: 10.8; Hsp90 inh: 4.0

What do the screens show for `COc1ccc(-c2nnn(CC(=O)Nc3sc4c(c3C#N)CCCC4)n2)cc1`?
HER2 expr 66K: 105.9; AP ELISA ortho: 11.5; JNK3 blocker: 5.7; HEK293 NFkB inh: 1.8; Jurkat viability: -6.5; Hsp90 inh: -5.0

What do the screens show for `COC(=O)c1nnn(CC(=O)Nc2cccc(Cl)c2C)c1C(=O)OC`?
HER2 expr 66K: 71.8; AP ELISA ortho: 2.4; HEK293 NFkB inh: 10.6; Hsp90 inh: -8.0

What do the screens show for `CCCCOc1ccc(-c2ncc(Cl)cn2)cc1`?
HER2 expr 66K: 106.8; AP ELISA ortho: 3.5; JNK3 blocker: -2.7; HEK293 NFkB inh: -17.5; Jurkat viability: -3.0; Hsp90 inh: -1.9

How did COc1ccc(NC(=O)c2cc(-c3ccccc3OC)on2)cc1 do in these assays?
HER2 expr 66K: 56.6; AP ELISA ortho: 13.4; JNK3 blocker: 0.8; HEK293 NFkB inh: 18.4; Jurkat viability: 92.3*; Hsp90 inh: 1.7

Results for CCOC(=O)c1[nH]c(C)c(C(=O)N2CCc3ccccc32)c1C ?
HER2 expr 66K: 76.2; AP ELISA ortho: 5.3; JNK3 blocker: -0.4; HEK293 NFkB inh: 20.8; Jurkat viability: 97.2*; Hsp90 inh: -2.2

Results for O=C(Nc1ccc2c(c1)OCO2)c1cnn2cccnc12 ?
HER2 expr 66K: -20.6*; AP ELISA ortho: 5.3; JNK3 blocker: -2.4; HEK293 NFkB inh: -22.6; Jurkat viability: -2.5; Hsp90 inh: 27.8

What do the screens show for `COCCCN(C(C)=O)c1nc(-c2ccc(OC)cc2)cs1`?
HER2 expr 66K: 113.8; AP ELISA ortho: 3.4; JNK3 blocker: 7.3; HEK293 NFkB inh: 19.8; Jurkat viability: 57.0*; Hsp90 inh: -5.4

How did COC(=O)C1=C(N)Oc2cc(C)n(CCCn3ccnc3)c(=O)c2C1c1ccc(Cl)cc1 (stereo unspecified) do in these assays?
HER2 expr 66K: 158.3; AP ELISA ortho: 20.1; JNK3 blocker: -8.5; HEK293 NFkB inh: 16.6; Jurkat viability: 8.9; Hsp90 inh: -0.6

Results for Cc1cc(C)cc(NC(=O)CSc2nnc(-c3ccccc3Br)o2)c1 ?
HER2 expr 66K: 82.6; AP ELISA ortho: 19.5; JNK3 blocker: -1.6; HEK293 NFkB inh: -6.7; Jurkat viability: 5.4; Hsp90 inh: -6.9

How did Cc1cc2nnc(SC3CCOC3=O)n2c2ccccc12 (stereo unspecified) do in these assays?
HER2 expr 66K: 114.6; HEK293 NFkB inh: 11.4; Hsp90 inh: -2.9

Results for O=c1oc2ccccc2cc1NCc1ccccc1O ?
HER2 expr 66K: 82.8; AP ELISA ortho: -1.2; JNK3 blocker: 3.3; HEK293 NFkB inh: 15.2; Jurkat viability: 41.3*; Hsp90 inh: -1.8

What do the screens show for `CCOc1ccc(NC(=O)CSC(N)=O)cc1`?
HER2 expr 66K: 107.7; AP ELISA ortho: 5.0; JNK3 blocker: 4.8; HEK293 NFkB inh: -6.5; Jurkat viability: -5.9; Hsp90 inh: 2.1

What do the screens show for `O=C(O)c1cc(O)c2c(c1)C(=O)c1cccc(O)c1C2=O`?
HER2 expr 66K: 115.2; AP ELISA ortho: 20.6; JNK3 blocker: -0.3; Hsp90 inh: 138.8*

Results for COc1ccccc1-c1cc(C(F)(F)F)nc(S(=O)(=O)CCCC(=O)N2CCOCC2)n1 ?
HER2 expr 66K: 35.2; AP ELISA ortho: 2.4; JNK3 blocker: -5.2; HEK293 NFkB inh: -4.7; Jurkat viability: 61.9*; Hsp90 inh: 0.4

How did COCC(C)NC(=O)NC1(C(F)(F)F)Oc2ccc(Cl)cc2O1 (stereo unspecified) do in these assays?
HER2 expr 66K: 144.0; AP ELISA ortho: 20.0; HEK293 NFkB inh: 19.9

What do the screens show for `Cc1ccc(CCNC(=O)C2CCN(C(=O)N(C)C)CC2)cc1`?
HER2 expr 66K: 97.1; AP ELISA ortho: 15.5; JNK3 blocker: 4.6; HEK293 NFkB inh: 8.8; Jurkat viability: -10.6; Hsp90 inh: -2.2

How did Oc1cc2c(cc1O)C(c1ccccc1)CNCC2 (stereo unspecified) do in these assays?
Hsp90 inh: 64.4*
